# From ChEMBL document CHEMBL4138044, “Withaferin A induces cell death and differentiation in multiple myeloma cancer stem cells” (Medchemcomm, 2017)
# Active and inactive are the calls of the source. The rule behind the calls is not given here.
# Columns and labels:
# [1] = system: Multiple myeloma cancer stem cell; assay: Induction of morphological changes in human multiple myeloma cancer stem cells assessed as appearance in circular shape at 0.62 uM after 24 hrs by phalloidin/DAPI staining-based assay; assay type: functional
# How it was run: (§1)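 MM-CSCs seeded at 5000 cells/well and allowed to adhere 24 h, then treated with increasing WFA for 24 h. Fixed in 4% paraformaldehyde for 10 min, permeabilized with 0.1% Triton X-100 for 5 min, stained with 5 U/mL phalloidin for 20 min and 1 μg/mL DAPI for 5 min at room temperature. Imaged; cell area and circularity quantified; 3 experiments.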
# [2] = system: Multiple myeloma cancer stem cell; assay: Induction of apoptosis in human multiple myeloma cancer stem cells assessed as increase in late apoptotic cells at 5 uM after 24 hrs by annexin V/propidium iodide staining-based flow cytometric method; assay type: functional
# How it was run: (§2)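 Annexin V/propidium iodide apoptosis staining after 24 h WFA. MM-CSCs adhered 24 h before treatment; RPMIs treated immediately after seeding at 300 000 per well. Floating and adherent cells washed, adjusted to 10^6 cells/mL, stained 15 min at room temperature, flow cytometry separating viable, early and late apoptotic cells; ≥3 independent experiments, mean ± SEM.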
# [3] = Cytotoxicity against human CD34-positive hematopoietic stem cells assessed as decrease in cell viability at <5 uM after 24 hrs by calcein AM/ethidium homodimer staining-based flow cytometric method
# [4] = Cell cycle arrest in human […] cells assessed as accumulation at sub-G1 phase at 1.25 uM […] by FxCycle violet staining-based flow cytometric method (reference value: 10.8%); assay type: functional
# How it was run: (§3)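 Cells treated 24 h with vehicle or WFA; MM-CSCs were seeded at 100 000 per well and left to adhere 24 h first, RPMIs seeded at 300 000 per well and treated at once. Floating and adherent cells fixed and permeabilized, adjusted to 10^6 cells/mL in PBS, then stained with FxCycle DNA dye for 30 min at room temperature. Flow cytometry; ≥3 independent experiments, mean ± SEM.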
# RPMI-8226 (Homo sapiens) [5] = assay: Cell cycle arrest in human RPMI-8226 cells assessed as accumulation at S phase at 1.25 uM […] by FxCycle violet staining-based flow cytometric method (reference value: 40.9%)
# [6] = system: Multiple myeloma cancer stem cell; assay: Antimigratory activity in human multiple myeloma cancer stem cells at 2.5 uM after 24 hrs by scratch assay; assay type: functional, cell-based
# How it was run: (§4)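 MM-CSCs seeded at 100 000 cells per well, grown 24 h to a confluent monolayer, scratched with a pipette tip and imaged at 0 h. Cells then treated with increasing WFA concentrations for 24 h and the same spot re-imaged. Percent unfilled space = scratch width at 24 h / width at 0 h × 100; recovery = 100 − unfilled. 3 independent experiments.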
# [7] = system: Multiple myeloma cancer stem cell; assay: Cytotoxicity against human multiple myeloma cancer stem cells assessed as decrease in cell viability after 24 hrs by calcein AM/ethidium homodimer staining-based flow cytometric method; assay type: functional
# [8] = system: Multiple myeloma cancer stem cell; assay: Cytotoxicity against human multiple myeloma cancer stem cells assessed as dead cells at 10 uM after 24 hrs by calcein AM/ethidium homodimer staining-based flow cytometric method (reference value: 0.7%); assay type: functional
# [9] = system: Multiple myeloma cancer stem cell; assay: Cytotoxicity against human multiple myeloma cancer stem cells assessed as dying cells at 10 uM after 24 hrs by calcein AM/ethidium homodimer staining-based flow cytometric method (reference value: 3.6%); assay type: functional
# [10] = system: Multiple myeloma cancer stem cell; assay: Induction of morphological changes in human multiple myeloma cancer stem cells assessed as appearance of larger cytoplasmic area at 1.25 uM after 24 hrs by phalloidin/DAPI staining-based assay; assay type: functional; how it was run: as §1
# RPMI-8226 (Homo sapiens) [11] = assay: Cell cycle arrest in human RPMI-8226 cells assessed as accumulation at S phase at 0.62 uM […] by FxCycle violet staining-based flow cytometric method (reference value: 40.9%)
# [12] = system: Multiple myeloma cancer stem cell; assay: Cell cycle arrest in human multiple myeloma cancer stem cells assessed as accumulation at G1 phase at 2.5 uM […] by FxCycle violet staining-based flow cytometric method (reference value: 45.1%); assay type: functional; how it was run: as §3
# [13] = system: Multiple myeloma cancer stem cell; assay: Induction of morphological changes in human multiple myeloma cancer stem cells assessed as appearance in spherical shape at 1.25 uM after 24 hrs by phalloidin/DAPI staining-based assay; assay type: functional; how it was run: as §1
# Homo sapiens [14] = organism: Homo sapiens; assay: Cytotoxicity against human RPMI18226 cells assessed as increase in dead cells at 1.25 uM after 24 hrs by calcein AM/ethidium homodimer staining-based flow cytometric method (reference value: 21.4%); assay type: functional, cell-based
# Homo sapiens [15] = organism: Homo sapiens; assay: Cytotoxicity against human RPMI18226 cells assessed as decrease in cell viability after 24 hrs by calcein AM/ethidium homodimer staining-based flow cytometric method; assay type: functional
# [16] = system: Multiple myeloma cancer stem cell; assay: Induction of differentiation of human multiple myeloma cancer stem cells assessed as downregulation of SOX2 mRNA expression at 0.31 to 5 uM after 24 hrs by qPCR method; assay type: functional, cell-based
# How it was run: (§5)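 MM-CSCs treated with vehicle or increasing WFA concentrations for 24 h. Relative mRNA levels of the stemness markers then measured; mean ± SEM of 3 independent experiments, one-way ANOVA with Bonferroni test.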
# [17] = Cytotoxicity against human RPMI18226 cells assessed as dead cells at 10 uM after 24 hrs by calcein AM/ethidium homodimer staining-based flow cytometric method (reference value: 21.4%); assay type: functional
# [18] = system: Multiple myeloma cancer stem cell; assay: Induction of differentiation of human multiple myeloma cancer stem cells assessed as downregulation of CD166 mRNA expression at 0.31 to 5 uM after 24 hrs by qPCR method; assay type: functional, cell-based; how it was run: as §5
# [19] = Cell cycle arrest in human […] cells assessed as accumulation at G1 phase at 1.25 uM […] by FxCycle violet staining-based flow cytometric method (reference value: 28.2%); assay type: functional; how it was run: as §3
# [20] = system: Multiple myeloma cancer stem cell; assay: Induction of morphological changes in human multiple myeloma cancer stem cells assessed as appearance of epithelial/lymphoblastic-like morphology at 0.62 uM after 24 hrs by phalloidin/DAPI staining-based assay; assay type: functional; how it was run: as §1
# Homo sapiens [21] = organism: Homo sapiens; assay: Induction of apoptosis in human […] cells assessed as decrease in viable cells at 1.25 uM after 24 hrs by annexin V/propidium iodide staining-based flow cytometric method; assay type: functional, cell-based; how it was run: as §2
# [22] = system: Multiple myeloma cancer stem cell; assay: Cell cycle arrest in human multiple myeloma cancer stem cells assessed as accumulation at G1 phase at 0.62 uM […] by FxCycle violet staining-based flow cytometric method (reference value: 45.1%); assay type: functional; how it was run: as §3
# [23] = Antiproliferative activity against human […] cells after 72 hrs by XTT assay; assay type: functional, cell-based
# How it was run: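 RPMI 8226 cells in RPMI 1640 with 10% FBS, plated at 15 000 cells/well and treated immediately with 0–10 μM WFA for 72 h. XTT added for 4 h. Growth as absorbance relative to vehicle control ×100. IC50 fitted from at least five concentrations; mean of three independent experiments ± SEM.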
# Homo sapiens [24] = organism: Homo sapiens; assay: Cell cycle arrest in human […] cells assessed as accumulation at sub-G1 phase […] by FxCycle violet staining-based flow cytometric method; assay type: functional; how it was run: as §3
# [25] = Cell cycle arrest in human […] cells assessed as accumulation at sub-G1 phase at 0.62 uM […] by FxCycle violet staining-based flow cytometric method (reference value: 10.8%); assay type: functional; how it was run: as §3
# [26] = system: Multiple myeloma cancer stem cell; assay: Induction of apoptosis in human multiple myeloma cancer stem cells assessed as decrease in viable cells at 5 uM after 24 hrs by annexin V/propidium iodide staining-based flow cytometric method; assay type: functional; how it was run: as §2
# [27] = system: Multiple myeloma cancer stem cell; assay: Induction of differentiation of human multiple myeloma cancer stem cells assessed as downregulation of CD151 mRNA expression at 0.31 to 5 uM after 24 hrs by qPCR method; assay type: functional, cell-based; how it was run: as §5
# [28] = system: Multiple myeloma cancer stem cell; assay: Induction of morphological changes in human multiple myeloma cancer stem cells assessed as cell enlargement at 0.62 uM after 24 hrs by phalloidin/DAPI staining-based assay; assay type: functional; how it was run: as §1
# [29] = Cell cycle arrest in human […] cells assessed as accumulation at G2/M phase at 1.25 uM […] by FxCycle violet staining-based flow cytometric method (reference value: 20.2%); assay type: functional; how it was run: as §3
# [30] = Cytotoxicity against human CD34-positive hematopoietic stem cells assessed as decrease in cell viability at 10 uM after 24 hrs by calcein AM/ethidium homodimer staining-based flow cytometric method
# [31] = system: Multiple myeloma cancer stem cell; assay: Induction of differentiation of human multiple myeloma cancer stem cells assessed as downregulation of MSI2 mRNA expression at 0.31 to 5 uM after 24 hrs by qPCR method; assay type: functional, cell-based; how it was run: as §5
# Homo sapiens [32] = organism: Homo sapiens; assay: Induction of apoptosis in human […] cells assessed as increase in late apoptotic cells at 1.25 uM after 24 hrs by annexin V/propidium iodide staining-based flow cytometric method; assay type: functional, cell-based; how it was run: as §2
# [33] = Cytotoxicity against human RPMI18226 cells assessed as cell viability at 10 uM after 24 hrs by calcein AM/ethidium homodimer staining-based flow cytometric method (reference value: 67.7%); assay type: functional; conditions: RPMI18226, 24 h, read-out: Activity
# [34] = system: Multiple myeloma cancer stem cell; assay: Cytotoxicity against human multiple myeloma cancer stem cells assessed as cell viability at 10 uM after 24 hrs by calcein AM/ethidium homodimer staining-based flow cytometric method (reference value: 95.7%); assay type: functional; conditions: read-out: Activity
# [35] = system: Multiple myeloma cancer stem cell; assay: Antiproliferative activity against human multiple myeloma cancer stem cells after 72 hrs by MTT assay; assay type: functional, cell-based
# How it was run: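 MM-CSCs plated at 5000 cells/well and allowed to adhere 24 h, then exposed to 0–10 μM WFA for 72 h. MTT added for 2 h. Growth taken as absorbance relative to vehicle-control wells ×100. IC50 fitted from at least five concentrations; mean of three independent experiments ± SEM.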
# [36] = system: Multiple myeloma cancer stem cell; assay: Cytotoxicity against human multiple myeloma cancer stem cells assessed as cell viability at 2.5 uM after 24 hrs by calcein AM/ethidium homodimer staining-based flow cytometric method (reference value: 95.7%); assay type: functional; conditions: read-out: Activity
# [37] = system: Multiple myeloma cancer stem cell; assay: Cell cycle arrest in human multiple myeloma cancer stem cells assessed as accumulation at G2/M phase at 2.5 uM […] by FxCycle violet staining-based flow cytometric method (reference value: 22.9%); assay type: functional; how it was run: as §3
# RPMI-8226 (Homo sapiens) [38] = assay: Cell cycle arrest in human RPMI-8226 cells assessed as accumulation at S phase at 2.5 uM […] by FxCycle violet staining-based flow cytometric method (reference value: 40.9%)
# [39] = system: Multiple myeloma cancer stem cell; assay: Cell cycle arrest in human multiple myeloma cancer stem cells assessed as accumulation at G1 phase at 1.25 uM […] by FxCycle violet staining-based flow cytometric method (reference value: 45.1%); assay type: functional; how it was run: as §3
# [40] = system: Multiple myeloma cancer stem cell; assay: Antimigratory activity in human multiple myeloma cancer stem cells at 0.62 to 1.25 uM after 24 hrs by scratch assay; assay type: functional, cell-based; how it was run: as §4
# [41] = system: Multiple myeloma cancer stem cell; assay: Induction of differentiation of human multiple myeloma cancer stem cells assessed as upregulation of CD44 mRNA expression at 0.31 to 5 uM after 24 hrs by qPCR method; assay type: functional, cell-based; how it was run: as §5
# [42] = Cytotoxicity against human RPMI18226 cells assessed as cell viability at 1.25 uM after 24 hrs by calcein AM/ethidium homodimer staining-based flow cytometric method (reference value: 67.7%); assay type: functional; conditions: RPMI18226, 24 h, read-out: Activity
# [43] = system: Multiple myeloma cancer stem cell; assay: Cell cycle arrest in human multiple myeloma cancer stem cells assessed as accumulation at G2/M phase at 1.25 uM […] by FxCycle violet staining-based flow cytometric method (reference value: 22.9%); assay type: functional; how it was run: as §3
# [44] = system: Multiple myeloma cancer stem cell; assay: Induction of differentiation of human multiple myeloma cancer stem cells assessed as upregulation of Kit mRNA expression at 0.31 to 5 uM after 24 hrs by qPCR method; assay type: functional, cell-based; how it was run: as §5
# [45] = Cell cycle arrest in human […] cells assessed as accumulation at sub-G1 phase at 2.5 uM […] by FxCycle violet staining-based flow cytometric method (reference value: 10.8%); assay type: functional; how it was run: as §3
smiles,measurement,setting,value
CC1=C(CO)C(=O)O[C@@H]([C@@H](C)[C@H]2CC[C@H]3[C@@H]4C[C@H]5O[C@]56[C@@H](O)C=CC(=O)[C@]6(C)[C@H]4CC[C@]23C)C1 [WITHAFERIN A],Activity,[1],Active
same,Activity,[2],Active
same,Activity,[3],Non-Toxic
same,Activity,[4],23.1%
same,Activity,RPMI-8226 (Homo sapiens) [5],29.4%
same,Activity,[6],Active
same,Activity,[7],Dose-dependent effect
same,Activity,[8],56.4%
same,Activity,[9],31.5%
same,Activity,[10],Active
same,Activity,RPMI-8226 (Homo sapiens) [11],31.7%
same,Activity,[12],19.5%
same,Activity,[13],Active
same,Activity,Homo sapiens [14],Active
same,Activity,Homo sapiens [15],Dose-dependent effect
same,Activity,[16],Active
same,Activity,[17],87%
same,Activity,[18],Active
same,Activity,[19],19.1%
same,Activity,[20],Active
same,Activity,Homo sapiens [21],Active
same,Activity,[22],21.5%
same,IC50,[23],224 nM
same,Activity,Homo sapiens [24],Dose-dependent effect
same,Activity,[25],15.6%
same,Activity,[26],Active
same,Activity,[27],Active
same,Activity,[28],Active
same,Activity,[29],28.4%
same,Activity,[30],Toxic
same,Activity,[31],Active
same,Activity,Homo sapiens [32],Active
same,viability at 10 µM,[33],8.2%
same,viability at 10 µM,[34],12.1%
same,IC50,[35],650 nM
same,viability at 2.5 µM,[36],64.6%
same,Activity,[37],61.4%
same,Activity,RPMI-8226 (Homo sapiens) [38],34%
same,Activity,[39],15.5%
same,Activity,[40],inactive
same,Activity,[41],Active
same,viability at 1.25 µM,[42],32.1%
same,Activity,[43],59.6%
same,Activity,[44],Active
same,Activity,[45],21.5%
